In the library only some 2.9% were active in any assay of this set; here they are far more common.
DENV2 CPE: DENV2-induced cell death inhibition | DENV2-infected cells, cytopathic effect rescue, plate reader | CPE inhibition, % at 9.99 µM | 350,000 tested, 1.7% active | AID 651640; in the data active means CPE inhibition above about 20%, passing the limit was not always enough; inconclusive means no clear call, values can overlap the other calls; tested in BHK-21 cells
E-selectin induc: induces E-selectin expression in human endothelial cells; activation, % at 7.58 µM; 260,000 tested, 0.37% active; HUVEC E-selectin immunofluorescence imaging; normalized: neutral wells 0, TNF-alpha wells 100;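 active means mean E-selectin-positive cell signal at least 10% of the positive control, reached in at least 60% of replicates, without over 20% cell loss; inconclusive means no rule given, readout overlaps actives, possibly toxicity-flagged; inactive means the rest, including those meeting only one limit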
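System: HUVEC / Compound: single concentration / Signal: immunofluorescence imaging / Read-out: percent E-selectin-positive cells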
SIRT5 inh: sirtuin-5 (human) deacylase inhibition. Purified SirT5, succinyl-peptide AMC, trypsin-coupled fluorescence. inhibition, % at 15 µM. 330,000 tested, 1.1% active; in the data active means inhibition above about 15%; inconclusive means no clear call, values can overlap the other calls
Target sequence (Q9NXA8 whole entry, looked up): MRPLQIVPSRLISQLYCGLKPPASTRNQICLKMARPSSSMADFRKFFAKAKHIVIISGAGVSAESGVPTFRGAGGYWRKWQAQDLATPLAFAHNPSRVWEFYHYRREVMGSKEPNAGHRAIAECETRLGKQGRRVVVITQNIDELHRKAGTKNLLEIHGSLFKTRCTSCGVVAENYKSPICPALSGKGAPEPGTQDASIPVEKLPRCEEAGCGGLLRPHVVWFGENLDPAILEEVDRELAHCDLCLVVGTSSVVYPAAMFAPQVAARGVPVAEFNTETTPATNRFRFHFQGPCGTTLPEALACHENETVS
Each line names hits and unclear results; the compound was inactive in the other large screens.

CN(C[C@H](Cc1ccccc1)N(C[C@@H](CC1CCCCC1)N(CCc1ccccc1)N=O)N=O)N=O	DENV2 CPE 57.1 (no result: SIRT5 inh)
C[C@H]1CN([C@@H](C)CO)C(=O)c2cc(-c3cncnc3)cnc2O[C@H]1CN(C)CC1CCOCC1	none
CCN(C[C@H]1[C@H](c2ccc(-c3ccccc3)cc2)[C@H](CO)N1C(C)=O)C(C)=O	none
Cc1noc(C)c1NC(=O)Nc1ccc2c(c1)C(=O)N([C@@H](C)CO)C[C@H](C)[C@@H](CN(C)S(=O)(=O)c1ccc(Cl)cc1)OCCCC[C@H](C)O2	none
Cc1noc(C)c1NC(=O)Nc1ccc2c(c1)C(=O)N([C@H](C)CO)C[C@H](C)[C@@H](CN(C)C(=O)Nc1c(C)noc1C)OCCCC[C@H](C)O2	none
C[C@H](CO)N1C[C@H](C)[C@@H](CN(C)C(=O)Nc2ccc(F)cc2)Oc2cc(/C=C/c3ccccc3)ccc2S1(=O)=O	SIRT5 inh 16.3
O=C(O)c1ccc(Nc2nc(-c3ccc([N+](=O)[O-])cc3)nc3ccccc23)cc1	SIRT5 inh 24
O=C(Cc1cccnc1)N1CC2(C1)[C@H](c1ccccc1)[C@@H](CO)N2C(=O)C1CCOCC1	none
Cc1cccc(C)c1NC(=O)C1(C)CSCC(=O)N1Cc1cccc(F)c1 (stereo not drawn)	none
Cc1ccc(S(=O)(=O)N(C)C[C@@H]2Oc3cc(C#Cc4ccncc4)ccc3S(=O)(=O)N([C@H](C)CO)C[C@@H]2C)cc1	none (no result: DENV2 CPE, SIRT5 inh)
COc1cccc(-c2ccc([C@H]3[C@@H](CO)N4C(=O)CN(C(=O)C5CCOCC5)C[C@@H]34)cc2)c1	DENV2 CPE 32.9
O=C(Nc1ccc(-c2csc(Nc3cccc(C(F)(F)F)c3)n2)cc1)c1cc([N+](=O)[O-])cc(C(F)(F)F)c1	DENV2 CPE 135 (no result: E-selectin induc, SIRT5 inh)
C[C@@H]1CN([C@H](C)CO)C(=O)Cc2cc(NC(=O)CCCCCC(=O)Nc3ccccc3N)ccc2O[C@@H]1CN(C)Cc1ccc(Cl)c(Cl)c1	DENV2 CPE 84.2
COC(=O)CN1C(=O)NC2(CCCc3ccccc32)C1=O (stereo not drawn)	none
C=CCSc1nnc(NC(=O)c2cn(CC)c3nc(C)ccc3c2=O)s1	SIRT5 inh 20 (no result: DENV2 CPE)
CC(C)CC#Cc1ccc2c(c1)O[C@@H](CN(C)CC1CCOCC1)[C@H](C)CN([C@H](C)CO)S2(=O)=O	SIRT5 inh 17
C[C@H](CO)N1C[C@H](C)[C@@H](CN(C)S(=O)(=O)c2ccc(F)cc2)Oc2ccc(NC(=O)NC3CCCCC3)cc2CC1=O	none
COc1ccc(C(=O)NCC(=O)OCC(=O)N2CCCc3ccccc32)cc1	none (no result: E-selectin induc)
Cc1nnc(SC(C)C(=O)Nc2ccc(Cl)cc2Cl)[nH]c1=O (stereo not drawn)	none
CCCNC(=O)C[C@H]1CC[C@@H]2[C@H](COC[C@H](O)CN2C(=O)CC)O1	DENV2 CPE 83
O=C(c1cccc(Cl)c1)N1CCC2CC1c1cc(-c3ccc(F)cc3)ccc12 (stereo not drawn)	none (no result: E-selectin induc)
CC(C)CC(c1nnnn1C(C)(C)C)N1CCN(Cc2ccccc2)CC1 (stereo not drawn)	none (no result: E-selectin induc)
CCS(=O)(=O)N1CC2(CN(Cc3cc(F)ccc3F)[C@H](CO)c3c2c2ccc(OC)cc2n3C)C1	none
C[C@H](CO)N1C[C@H](C)[C@H](CN(C)C(=O)Nc2ccc(F)cc2)Oc2c(NC(=O)Nc3ccc(C(F)(F)F)cc3)cccc2C1=O	none
COc1ccccc1C(=O)Nc1ccc(OC(C)C(=O)N2CCOCC2)cc1 (stereo not drawn)	DENV2 CPE inconclusive (no result: E-selectin induc)
COc1ccccc1N1CCN(CC(=O)Nc2ccc3c(c2)OCCO3)CC1	SIRT5 inh 31.3 (no result: E-selectin induc)
CCOC(=O)/C(C#N)=C/N1CCOCC1	none
CCCNC(=O)N1C[C@@H](C)[C@H](OC)CN(C)C(=O)c2ccc(NC(=O)CCC)cc2OC[C@H]1C	none (no result: SIRT5 inh)
COc1cccc(S(=O)(=O)N2CCCCN3[C@H](CO)[C@H](c4ccc(-c5cccnc5)cc4)[C@H]3C2)c1	none
COc1ccc(CN(C(=O)/C=C/c2ccco2)C2CCS(=O)(=O)C2)cc1OC (stereo not drawn)	none (no result: E-selectin induc)
O=c1oc2ccccc2c(NCc2ccccc2F)c1[N+](=O)[O-]	none (no result: E-selectin induc)
CCCC#Cc1ccc2c(c1)O[C@H](CN(C)Cc1ccccc1)[C@@H](C)CN([C@H](C)CO)S2(=O)=O	SIRT5 inh 19.5
O=S(=O)(N[C@@H]1CC[C@@H](CCn2cc(-c3ccc(F)cc3)nn2)O[C@@H]1CO)c1ccccc1F	none
CCCC#Cc1ccc2c(c1)O[C@H](CN(C)CC1CCOCC1)[C@H](C)CN([C@H](C)CO)S2(=O)=O	none
CN(C)c1ccc(/C=C2\SC(=O)N(CCc3nnc(N)s3)C2=O)cc1	none (no result: E-selectin induc)
O=c1c2ccccc2nc2c3ccccc3c(NCc3cccnc3)nn12	none (no result: E-selectin induc)
O=C(CN1CCC(NC(=O)c2cccc(F)c2)CC1)Nc1ccc(Br)cc1	none (no result: E-selectin induc)
C[C@@H]1CN([C@H](C)CO)C(=O)Cc2cc(NC(=O)C3CC3)ccc2O[C@H]1CN(C)C(=O)Nc1ccccc1	DENV2 CPE 105.0
O=C(OCc1cn([C@H]2CN(C(=O)c3cccs3)[C@@H](c3ccccc3)C[C@@H]2O)nn1)c1ccccc1	none (no result: E-selectin induc)
C[C@H]1CN([C@@H](C)CO)C(=O)c2cccc(NS(=O)(=O)c3ccccc3)c2O[C@@H]1CN(C)C(=O)Nc1cccc2ccccc12	none (no result: DENV2 CPE)
COc1ccc(C(=O)Nc2cnc(NC(=O)c3cccs3)cc2C)cc1	E-selectin induc 33.3
C[C@@H]1CN([C@H](C)CO)C(=O)c2cc(NC(=O)c3ccccc3)ccc2O[C@@H](C)CCCCO[C@@H]1CN(C)Cc1ccc(C(=O)O)cc1	DENV2 CPE 115
C[C@@H]1CN([C@@H](C)CO)C(=O)c2ccccc2-c2ccccc2CO[C@@H]1CN(C)Cc1ccccc1C(F)(F)F	none
CN1c2ccc(Cl)cc2C(=O)NC1C1CC=CCC1 (stereo not drawn)	none
Cc1cc(/C=C(\C#N)C(=O)NCc2ccccc2)cc(C)c1O	none (no result: E-selectin induc)
COCC1CCCCN1C(=O)c1cc(COc2ccc3ncccc3c2)on1 (stereo not drawn)	none (no result: E-selectin induc)
CC1=CC2=C(C=O)C(=O)C(C)(O)C(O)C2=CO1 (stereo not drawn)	none (no result: E-selectin induc)
O=C(Nc1cccnc1Cl)c1noc2c1CCc1ccccc1-2	none (no result: E-selectin induc)
CCOc1ccc(CCNC(=O)c2cccc(S(=O)(=O)N3CCCCC3)c2)cc1OCC	DENV2 CPE inconclusive
COc1ccc(Cl)cc1NC(=O)CSc1nnc(Cc2ccc(C)cc2)c(=O)[nH]1	none (no result: E-selectin induc)
CCOC(=O)c1nn(-c2ccccc2)cc1O	SIRT5 inh 28
CC(C)NC(=O)N(C)C[C@@H]1Oc2ncc(C#CC3(O)CCCC3)cc2C(=O)N([C@@H](C)CO)C[C@H]1C	none
O=C(CSc1nc(=O)n2ccccc2n1)N1CCCc2ccccc21	DENV2 CPE 68, E-selectin induc 32
O=C(Nc1ccc(F)cc1)Nc1ccc2c(c1)[C@H]1C[C@H](CC(=O)N3CCCCC3)O[C@@H](CO)[C@H]1O2	DENV2 CPE 21.2 (no result: SIRT5 inh)
O=C(C[C@@H]1CC[C@@H]2[C@H](COC[C@H](O)CN2Cc2cccc(Cl)c2)O1)N1CCOCC1	DENV2 CPE 103.1
COc1ccc(CNC(=O)N2CCN(c3ccccc3)CC2)cc1	SIRT5 inh 15.7
O=C(NC1CCCc2ccccc21)N[C@@H](Cc1ccccc1)C(=O)O (stereo partly drawn)	none
Cc1csc(SC(C)C(=O)NC2CCCCC2C)n1 (stereo not drawn)	none
Cn1nc(-c2ccccc2)c(C(=O)NC(C(=O)O)c2ccccc2)c1Cl (stereo not drawn)	none (no result: DENV2 CPE, E-selectin induc)
COc1ccccc1-c1cnc2c(c1)C(=O)N([C@@H](C)CO)C[C@H](C)[C@H](CN(C)C(=O)c1cccnc1)O2	none

Compound activity from PubChem BioAssay.
